# V-ATPase pH – yeast V-ATPase proton transport regulation by pHLuorin; S. cerevisiae, pHLuorin cytosolic pH fluorescence; 350,000 tested, 0.37% active; AID 504577; response, % at 10 µM; in the data active = response mostly above about 7.3%, no sharp cut-off; inactive = mostly below about 5.4%; also: actives read high
# Cl transport mod – modulators of human KCC2 chloride dependent transport; KCC2 cells, thallium flux FluoZin-2 fluorescence; B-score of Tl+ flux slope (higher = more flux/activation; lower = inhibition) at 10 µM; 190,000 tested, 2.2% active; AID 1456;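 active = thallium flux slope and its plate-corrected score both differing from the plate sample mean at a set confidence after two filtering rounds, in either direction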;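 also: slope of fluorescence scaled to starting intensity during 10 to 20 s after thallium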
# Dynein transport – blocks dynein driven cargo transport along microtubules; 3617.4 mouse cells, GR-EGFP nuclear translocation imaging; test concentration mostly 20 µM; stimulated with dexamethasone, 1 µM; stronger effect = lower value; 220,000 tested, 0.47% active; z-score, hits read low;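 active = plate z-score of nuclear minus cytoplasmic receptor signal below a set negative limit, without overly bright fluorescence or cell loss, cut at about -3.5 in these data, passing the limit was not always enough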;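 also: z-score of nuclear minus cytoplasmic ring GR-EGFP intensity difference per well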
#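 Buffer or medium – tet-free medium with charcoal-stripped serum · Signal – automated 10x imaging of fixed Hoechst-stained cells · Also added – dexamethasone agonist, 1.0 µM final, for 30 min · Incubation – induction 48 h, compound 1 h, agonist 30 min · Read-out – GR-EGFP nuclear translocation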
# ABCB6 inh MLPCN – blocks the human ABCB6 transporter; K562-ABCB6 porphyrin accumulation, flow cytometry, 1 h; stronger effect = lower value; fluorescence ratio to DMSO, % at 10 µM; 360,000 tested, 0.19% active;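 active = fluorescence ratio to DMSO below 75%, the collection mean minus 3 SD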;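 also: signal is porphyrin accumulated inside mitochondria; 100% equals median channel fluorescence of DMSO control wells; lower ratio means ABCB6 inhibition with less porphyrin fluorescence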
# p-CIP stab down – p/CIP protein destabilization; Q05BA5; F442A p/CIP-EGFP cells, EGFP fluorescence, 16 h; decrease of EGFP signal, % at 10 µM; 290,000 tested, 0.01% active; AID 1984;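 active = EGFP signal decrease of at least 30% at 10 µM or well 3 SD below plate mean, unless failing retest; inactive = the rest, including hits failing retest or dose response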
# ABCB6 blocker 1 – blocks the human ABCB6 transporter | shares compounds with ABCB6 inh MLPCN | K562-ABCB6 porphyrin accumulation, flow cytometry, 1 h; stronger effect = lower value | ratio response (% of DMSO), % at 10 µM | 700 tested, under 10 active | AID 602430;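 active = repeat-averaged ratio response below 75% of DMSO, the collection mean minus 3 SD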;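 also: median porphyrin fluorescence at 575 nm with 488 nm excitation from mitochondria; lower ratio means less porphyrin signal so ABCB6 inhibition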
# * hit, by the source's call; x = no result shown. Only a selection was taken, and hits are over-represented in it overall.
SMILES,V-ATPase pH,Cl transport mod,Dynein transport,ABCB6 inh MLPCN,p-CIP stab down,ABCB6 blocker 1
C[n+]1cccc(NC(=O)c2ccccc2)c1,x,x,x,98,x,x
COc1ccc(S(=O)(=O)N2CCCCC2)cc1NC(=O)Cc1sc(C)nc1-c1ccc(F)cc1,0,x,x,105,x,x
Cn1c(-c2ccccc2)n[nH]c1=S,-3,0.15,0.18,100,4,x
COC(=O)c1cc(S(=O)(=O)N2CCN(c3ccc(F)cc3)CC2)c[nH]1,-2,x,x,46*,-10,99
Cc1cc(N/C(=N\S(=O)(=O)c2ccc(F)cc2F)c2ccccc2)no1,-10,0.058,-0.77,101,-9,x
CC(Oc1ccc2c3c(c(=O)oc2c1)CCCC3)C(=O)NCc1cccnc1 (stereo not given),-4,x,x,58*,-14,101
CCOC(=O)C(C)NC(=O)CCc1nnc2ccc(N3CCCCC3)nn12 (stereo not given),3,x,x,90,-14,98
COc1ccc(N(CC(=O)NC(C)C)S(=O)(=O)c2ccc(NC(C)=O)cc2)cc1,-2,-0.5,0.46,69*,2,98
CCOc1ccc(N2C(=O)Cc3ccccc3C2=O)cc1,0,x,x,73*,0,102
CCOc1cc(C(=O)N2CCN(C/C=C/c3ccccc3)CC2)cc(OCC)c1OCC,0,-0.86,3.1,67*,-4,100
COC(=O)C1CCN(S(=O)(=O)c2ccc(Br)s2)CC1,-1,x,x,90,x,97
Cc1cccc(C)c1OCCOC(=O)c1cccc(S(=O)(=O)N2CCOCC2)c1,-2,x,x,71*,x,100
COC(=O)CCC(=O)Nc1cc(Cl)cc(Cl)c1,3,0.012,0.79,72*,-1,100
COCCNC(=O)/C(C#N)=C/c1ccc(O)c([N+](=O)[O-])c1,1,-0.4,1.7,97,-5,x
CC(C)(C)c1ccc(CC(=O)N2CCC2(C)C(=O)NS(=O)(=O)c2cccc(F)c2)cc1 (stereo not given),x,x,x,98,x,102
Cn1c(=O)c2ncn(CC(=O)NCCOc3ccc(C(C)(C)C)cc3)c2n(C)c1=O,3,x,0.22,87,-5,x
Cc1cccc(C(=O)OCC(=O)NCCCc2ccccc2)c1O,6,x,x,18*,6,100
CCCN(CC(=O)Nc1ccccc1C)C(=O)c1cc2ccccc2oc1=O,5,x,x,106,x,x
COc1ccc([C@H]2CN(CCc3ccccc3)C(=O)[C@@H]2CC(=O)Nc2ccccc2)cc1,2,x,x,94,x,x
COc1ccccc1S(=O)(=O)N(C)C[C@H]1OCc2cnnn2CCCC(=O)N([C@H](C)CO)C[C@H]1C,-2,x,x,104,x,x
CCc1ccccc1NC(=O)c1cc(=O)c2ccccc2o1,6,0.13,0.23,67*,1,101
O=C(NCCCCc1ccccc1)c1ccc(F)cc1,0,x,x,99,x,x
CC1C(=O)Nc2ccccc2N1C(=O)C1CC1 (stereo not given),-1,-0.8,0.081,72*,10,100
Cc1c(C(=O)NCc2cccs2)oc2ccc(S(=O)(=O)N3CCOCC3)cc12,2,0.78,0.3,96,-5,x
CCN(c1cccc(C(F)(F)F)c1)S(=O)(=O)c1ccc2c(c1)CCN2C(=O)C1CC1,4,-0.47,0.24,72*,4,101
SMILES,V-ATPase pH,Cl transport mod,Dynein transport,ABCB6 inh MLPCN,p-CIP stab down,ABCB6 blocker 1
COc1ccc(N2C(=O)CSC2c2cccc(F)c2)cc1 (stereo not given),3,x,x,74*,-2,97
COC(=O)C1CCN(C(=O)COC(=O)c2cc(-c3ccccc3)nc3ccc(OC)cc23)CC1,5,x,x,93,x,x
Clc1nnc(Cl)c2c1ncn2Cc1ccccc1,-1,x,x,73*,-6,100
Cc1cccc(NC(=O)c2cc(NC(=O)CCCC(=O)O)ccc2Cl)n1,-2,-0.41,0.77,53*,-3,102
Cc1nnc(SCc2nc3ccccc3s2)n1N,1,-0.16,1.4,100,-3,x
O=S(=O)(c1ccc2ccccc2c1)N1CCN(C2CCN(Cc3ccccc3)CC2)CC1,-2,-0.096,0.17,48*,-2,97
Cc1cc(=O)n2[nH]cc(-c3ccccc3)c2n1,4,x,x,107,-2,x
COCCN(C(=O)c1ccccc1OC1CCN(S(C)(=O)=O)CC1)C(C)C,-4,-0.089,0.54,98,-2,x
Cc1ccc(CN(C)C(=O)c2ccccc2Oc2ccccc2)o1,3,-0.005,-2.6,67*,-4,98
Cc1nc2c(C(=O)N3CCOCC3)cnn2c(C)c1Cc1cccc(Cl)c1,x,0.34,2.3,x,12,98
Cc1ccc(-c2nc3s/c(=C\c4ccco4)c(=O)n3n2)cc1,4,-0.0066,0.077,70*,4,103
CCc1nc2ccc(C(=O)N3CCN(C(C)=O)CC3)cn2c1N(C=O)Cc1ccc(OC)cc1,x,x,x,97,x,x
COc1ccc(C(=O)N2CCN=C2c2ccccc2)cc1OC,-1,0.62,-0.3,73*,-7,100
Cc1ccccc1NC(=O)C(=Cc1ccc(C(=O)O)cc1)C(=O)Nc1ccccc1C,4,-0.28,-2.6,95,10,x
O=C(NCc1ccc(F)cc1Cl)C1CCN(S(=O)(=O)N2CCC3(CC2)OCCO3)CC1,-1,x,-0.053,69*,-8,96
COc1ccccc1C1C(C#N)=C(N)N(N(C)C)C2=C1C(=O)CC(C)(C)C2 (stereo not given),-4,x,x,51*,2,96
Cn1nc(-c2ccc(C(=O)N3CCN(CCO)CC3)cc2)c2ccccc2c1=O,-2,0.76,0.71,72*,-9,97
COc1ccc(-n2nc(C(=O)NCC3CCCO3)c3ccccc3c2=O)cc1 (stereo not given),-3,x,x,16*,-6,99
CC(C(=O)NCC1(c2ccccc2)CCCC1)N1CCOCC1 (stereo not given),-1,0.35,1.1,60*,-6,102
O=C1CC[C@@H](C(=O)N2CSC[C@@H]2C(=O)Nc2cccc(C(F)(F)F)c2)N1,1,x,x,98,x,x
Cc1ccc(Cn2ncc(Cl)c(Cl)c2=O)cc1,7,-0.98,-3.3,100,-13,x
O=C(Nc1sc2c(c1C(=O)O)CCCC2)c1cccc(Cl)c1,-2,x,x,90,-3,x
COCc1cc(C)nc(SCC(=O)N2CCC(C)CC2)c1C#N,-1,0.68,0.88,58*,-10,102
CCOC(=O)[C@@H]1[C@H]2COc3cc(OC)ccc3[C@H]2N2C(=O)N(c3cccc(F)c3)C(=O)[C@@]12C,2,x,x,73*,x,99
Cc1noc(/C=C/N(C)C)c1S(=O)(=O)N1CCCC(C(=O)NC2CCCCC2)C1 (stereo not given),3,-0.012,0.17,91,5,x
Cc1cccc(S(=O)(=O)NC(=O)C2(C)CCN2C(=O)Cc2ccc(Cl)cc2Cl)c1 (stereo not given),x,x,x,104,x,101
NC(COCc1ccccc1)c1csc(NC(=O)Nc2cccc(C(F)(F)F)c2)n1 (stereo not given),x,x,x,81,x,x

# High-throughput results (PubChem)
